Screening results from PubChem BioAssay.
PLAP act = activates human placental alkaline phosphatase | P05187 | purified PLAP enzyme, luminescent substrate read-out; stronger effect = higher value | activation fold at 20 µM | 1.2% of 96,000 active | AID 696; in the data active = activation fold above about 2
Target sequence (P05187 whole entry, looked up): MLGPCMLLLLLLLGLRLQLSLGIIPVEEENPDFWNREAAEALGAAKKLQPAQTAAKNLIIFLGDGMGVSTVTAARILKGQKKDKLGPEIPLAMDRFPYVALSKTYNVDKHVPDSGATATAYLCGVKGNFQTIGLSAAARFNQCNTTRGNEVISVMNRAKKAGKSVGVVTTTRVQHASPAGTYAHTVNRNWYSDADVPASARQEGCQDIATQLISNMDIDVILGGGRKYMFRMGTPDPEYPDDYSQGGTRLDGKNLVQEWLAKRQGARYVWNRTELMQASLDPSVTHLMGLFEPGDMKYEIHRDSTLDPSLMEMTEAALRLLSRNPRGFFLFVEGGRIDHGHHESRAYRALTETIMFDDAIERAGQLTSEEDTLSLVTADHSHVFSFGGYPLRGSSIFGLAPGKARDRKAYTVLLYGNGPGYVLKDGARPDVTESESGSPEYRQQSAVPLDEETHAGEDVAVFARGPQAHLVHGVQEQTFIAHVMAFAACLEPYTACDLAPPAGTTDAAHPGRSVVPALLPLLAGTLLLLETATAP
PLK1 PBD inh = inhibitors of human Plk1 polo box domain binding. P53350. Plk1 PBD phosphopeptide binding, fluorescence polarization. inhibition, %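 (tested at about 20 µM)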. 0.13% of 97,000 active. AID 693; in the data active = inhibition above about 34%, passing the limit was not always enough
LYP act = LYP (human) phosphatase activation; recombinant LYP, DiFMUP fluorescence; 0 = plate median, 100 = signal doubled; activation, % at 2 µM; 0.11% of 96,000 active;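 active = activation at 2 µM above a set limit, the mean plus 5 SD, cut at about 37% in these data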
LYP inh 2 = inhibitors of human LYP (PTPN22) phosphatase; Q9Y2R2; recombinant LYP catalytic domain, DiFMUP fluorescence; inhibition, % at 2 µM; 0.21% of 96,000 active; AID 640;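 active = inhibition at 2 µM at or above a set limit, the screen mean plus 3 SD, cut at about 24% in these data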
Rev-RRE block = HIV Rev-RRE protein-RNA interaction inhibition; P05866; inhibition, % at 8 µM; 0.79% of 97,000 active; Rev peptide-RRE RNA binding, FRET;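 active = inhibition above the screen-wide mean plus 3 SD, cut at about 35% in these data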
Target sequence (P05866 whole entry, looked up): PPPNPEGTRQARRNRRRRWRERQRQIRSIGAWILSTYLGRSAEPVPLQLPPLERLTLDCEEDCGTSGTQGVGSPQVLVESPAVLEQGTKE
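Assay system: Labelled RRE RNA duplex and labelled Rev peptide | Times: 5 min preincubation and 15 min binding, 25 °C | Detection: FRET, ex 480 nm, em 540 and 671 nm | Evaluation: % inhibition of FRET ratio versus controls | Benchmarks: DMSO wells as 0% and neomycin B wells as 100% inhibition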
PLK1 inh = inhibitors of human PLK1 kinase. inhibition, % at 10 µM. 0.53% of 97,000 active. P53350. recombinant PLK1 kinase, TR-FRET peptide phosphorylation;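 active = inhibition of 50% or more in the single-concentration screen; inactive = inhibition below 50%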
Large screens that a line does not name were inactive; [ ] = another dose, or the depositor's remark. An excerpt weighted towards active compounds, which were near 2.7% of everything screened.

C/C(=N\NC(=O)C1COc2ccccc2O1)c1ccc(C)o1 (stereo not given)	PLAP act 2
CCOc1ccc(NC(=O)NCCCn2c(C)nc3cc(C)c(C)cc32)cc1	PLAP act 2.2
CNC(=O)COC(=O)c1cc(=O)[nH]c2ccccc12	none
O=C(CN(Cc1ccco1)C(=O)Cn1nnc(-c2ccc(F)cc2)n1)NC1CCCC1	none
CCN1CCCC1CNC1=NCCCCC1 (stereo not given)	none
COc1ccc(-c2nc(-c3ccccc3)c(-c3cccs3)[nH]2)cc1OC	PLAP act 2
CC1(C)Cc2c(C#N)c(N3CCN(C(=O)c4ccccc4Cl)CC3)nc(-c3ccco3)c2CS1	Rev-RRE block 50.8
COc1ccccc1C1C(C(N)=O)=C(C)Nc2ncnn21 (stereo not given)	none
Cc1ccc(S(=O)(=O)N[C@H](C(=O)Oc2ccc3c(C(F)(F)F)cc(=O)oc3c2)c2ccccc2)cc1	Rev-RRE block 58
COc1ccc(NC2=NCC(=O)N2c2ccccc2)c(OC)c1	none
COc1cc(CNCc2ccccn2)ccc1OCc1c(Cl)cccc1Cl	PLAP act 2
COc1ccc(OCCCc2c(C)n[nH]c2C)cc1	PLAP act 2.3
COc1ccc(N2C(=O)CN=C2Nc2nc(C)cc(C)n2)cc1	PLAP act 2.3
CCN1C(=O)C2(C(C#N)=C(N)Oc3cc(C)oc(=O)c32)c2ccccc21 (stereo not given)	none
CN1/C(=C\C=Nc2ccc3ccccc3c2)C(C)(C)c2ccccc21	Rev-RRE block 63
Cc1ccc(-c2nc(N/N=C/c3cccc([N+](=O)[O-])c3)c3ccccc3n2)cc1	none (no result: PLAP act)
CC(C)(C)c1nn(-c2ccccc2)c2[nH]c(=O)c(CNCc3ccco3)cc12	PLAP act 2.4
CCOC(=O)c1c(C)n(C(=O)c2ccco2)c(=O)n1C(=O)c1ccco1	none
COc1ccc2nc(C)[nH]c(=O)c2c1	none
CC1(C)Cc2cccc(OCC(=O)N3CCN(S(=O)(=O)c4ccc(F)cc4)CC3)c2O1	none
Cc1cccc(-c2nc(CS(=O)CC(=O)N3CCc4ccccc4C3)c(C)o2)c1 (stereo not given)	none
O=c1[nH]c(CN2CCN(C/C=C/c3ccccc3)CC2)nc2cc(Cl)ccc12	PLK1 inh 69
CCCc1[nH]n(-c2nc3ccccc3s2)c(=O)c1C=NCC(C)C	PLAP act 2.1
COc1ccc2nc(Nc3nc(C)c(CCC(C)C)c(=O)[nH]3)nc(C)c2c1	PLAP act 2.3
Cn1c(CC(=O)Nc2ccc(Cl)c(Cl)c2)nnc1SCC(=O)Nc1nccs1	none
[N-]=[N+]=CC(=O)CC(c1ccccc1)N1C(=O)c2ccccc2C1=O (stereo not given)	PLAP act 2
COC(=O)CSc1snnc1-c1ccc(F)cc1	none
Cc1ccc(-c2ccc(/C=C(\C#N)C(=O)Nc3cc(C)nn3-c3ccccc3)o2)cc1	Rev-RRE block 103[fluorescence artefact?]
S=C(c1ccccc1)N(c1ccccc1)c1ccccc1	none
O=c1c(O)c(-c2cccs2)oc2ccc(Cl)cc12	Rev-RRE block 102[fluorescence artefact?]
O=C(CN(C(=O)CNC(=O)c1ccco1)c1ccc2c(c1)OCO2)NC1CCCCC1	LYP inh 2 29.4
COc1ccc(CN=CC2=C(O)CNC2=O)cc1	none
COc1ccc(CN=Cc2[nH]c3ccc(Br)c(Cl)c3c2O)cc1	Rev-RRE block 125.2[fluorescence artefact?]
CCOc1ccccc1C1C(C#N)=C(N)SC(N)=C1C#N	Rev-RRE block 37
Clc1ccc(Cc2ccccc2)nn1	none
CC(C)c1ccc(CN2CCC(C(=O)NCc3cccnc3)CC2)cc1	none
O=C(NC1CCCCCC1)c1ccc2c(=O)n3c(nc2c1)CCCCC3	none
O=c1[nH]c2c(cc1CNCCN1CCOCC1)c(-c1cccc(F)c1)nn2-c1ccccc1	PLAP act 2 (no result: PLK1 PBD inh, LYP act, LYP inh 2, Rev-RRE block, PLK1 inh)
Cc1ccc(SCc2cc(=O)[nH]c(Nc3nc(C)c4cccc(C)c4n3)n2)cc1	none
CCCCNC(=O)CCC(=O)Nc1ncc(-c2ccc(C)cc2)n1C	PLAP act 2
Cc1nn(-c2nc3ccccc3n2Cc2ccccc2)c2c1C(=O)CC(C)(C)C2	none
CCn1c(CNC(=O)COc2ccc(C(C)C)cc2)nnc1SCC(=O)Nc1ccccc1F	PLAP act 2
Cc1nc(-n2[nH]c3c(c2=O)CCCC3)[nH]c(=O)c1Cc1ccccc1	Rev-RRE block 86[fluorescence artefact?]
CCOC(=O)c1ccccc1-n1c(C)cc(C2N=C(N)Nc3nc4ccccc4n32)c1C (stereo not given)	PLAP act 2.5
Cn1c(=NC(=O)C2CC2)sc2cccc(F)c21	PLK1 inh 67 (no result: LYP act, LYP inh 2)
CCOC(=O)c1sc2nc(N3CCOCC3)c3c(c2c1N)CCCC3	none
O=C(NCc1ccco1)c1ccc2ccccc2c1	none
NS(=O)(=O)c1ccc(CCNC(=O)c2ccc(S(=O)(=O)N3CCCCC3)cc2)cc1	PLAP act 2
COc1ccc(OCC(=O)N(C)Cc2ccccc2)cc1	none (no result: PLK1 PBD inh, LYP act, LYP inh 2, Rev-RRE block, PLK1 inh)
Cc1ccc(-c2nn(CC(=O)NCc3cc(-c4nn(C)c(=O)c5ccccc45)ccc3C)c(=O)c3ccccc23)cc1	LYP inh 2 25
CC(=O)NCCc1ccc(S(=O)(=O)N2CCCC2)cc1	none
O=C(Nc1ccc2nc(-c3ccc4nc[nH]c4c3)[nH]c2c1)c1cccs1	PLAP act 2.1
Cc1ccc2cc3c(N)c(C(=O)N4CC(=O)Nc5ccccc54)sc3nc2c1	Rev-RRE block 67
Cc1cc(C)n(-c2nc(NCc3cccnc3)c3c4c(sc3n2)COC(C)(C)C4)n1	none
CCc1nnc(NC(=O)CSc2nnc(-c3cc4ccccc4cc3O)n2CC)s1	none (no result: PLK1 PBD inh, LYP act, LYP inh 2, Rev-RRE block, PLK1 inh)
C=CCn1c(-c2ccccc2)n[nH]c1=S	none (no result: PLAP act)
c1csc(-c2nc3ccccc3[nH]2)c1	none (no result: PLAP act)
O=C1c2[nH]nc(-c3ccccc3O)c2C(c2cccc(O)c2)N1Cc1ccco1 (stereo not given)	PLAP act 2.2
COc1ccccc1CNC(=O)COC(=O)c1n[nH]c2ccccc12	PLAP act 2.3
CCCOC(=O)C1=C(C)NC2=C(C(=O)C(C(=O)OC)C(C)C2)C1c1ccc(N(CC)CC)cc1 (stereo not given)	none (no result: PLAP act)
COc1ccc(-c2nc(CS(=O)CC(=O)NCc3ccc4c(c3)OCO4)c(C)o2)cc1 (stereo not given)	none
COc1cccc(/C=N/NC(=O)CCc2ccccc2)c1	none
CSc1nnc(-c2ccco2)n1-c1ccccc1	none
CCC(=O)Nc1ccccc1C(=O)OCC(=O)c1ccc2ccccc2c1	none
Cc1cc(=O)[nH]c(-n2[nH]c3c(c2=O)CCCC3)n1	PLAP act 2.6
CC1CCCN(C(=O)COC(=O)c2n[nH]c3ccccc23)C1 (stereo not given)	PLAP act 2
CC(=O)Nc1nc2n(n1)C(c1ccc(F)cc1)C=C(c1ccccc1)N2 (stereo not given)	Rev-RRE block 56.3
